Test results reported in ChEMBL document CHEMBL4325897, “Discovery, synthesis of novel fusidic acid derivatives possessed amino-terminal groups at the 3-hydroxyl position with anticancer activity” (Eur J Med Chem, 2019).
≈ marks a conversion by molar mass, not a printed value.

Key:
[1] = Cytotoxicity against human KBV cells assessed as cell viability at 5 uM after 72 hrs by MTT assay relative to control; assay type: functional; details: read-out: Activity
Outline: (§1)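 Cells grown in DMEM with 10% heat-inactivated FCS and penicillin/streptomycin at 37 °C, 5% CO2, and used in log phase. Seeded in 96-well plates and exposed to compounds at 5 μM and 1.5 μM for 72 h. MTT added, formazan dissolved in DMSO, OD read at 570 nm, and survival rate calculated. Average of at least three independent experiments.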

[2] = tested on: U-87 MG; test: Cytotoxicity against human U87 cells assessed as cell viability at 1.5 uM after 72 hrs by MTT assay relative to control; assay type: functional, U-87MG ATCC; details: read-out: Activity; outline: as §1
[3] = tested on: HeLa; test: Cytotoxicity against human HeLa cells assessed as cell viability at 1.5 uM after 72 hrs by MTT assay relative to control; assay type: functional; details: read-out: Activity; outline: as §1
[4] = tested on: MKN-45; test: Cytotoxicity against human MKN45 cells assessed as cell viability at 5 uM after 72 hrs by MTT assay relative to control; assay type: functional; details: MKN-45, 72 h, read-out: Activity; outline: as §1
[5] = tested on: U-87 MG; test: Cytotoxicity against human U87 cells assessed as cell viability at 5 uM after 72 hrs by MTT assay relative to control; assay type: functional, U-87MG ATCC; details: read-out: Activity; outline: as §1
[6] = tested on: HeLa; test: Cytotoxicity against human HeLa cells assessed as cell viability at 5 uM after 72 hrs by MTT assay relative to control; assay type: functional; details: read-out: Activity; outline: as §1
[7] = tested on: MKN-45; test: Cytotoxicity against human MKN45 cells assessed as cell viability at 1.5 uM after 72 hrs by MTT assay relative to control; assay type: functional; details: MKN-45, 72 h, read-out: Activity; outline: as §1
[8] = Cytotoxicity against human KBV cells assessed as cell viability at 1.5 uM after 72 hrs by MTT assay relative to control; assay type: functional; details: read-out: Activity; outline: as §1
[9] = tested on: Staphylococcus aureus; test: Antibacterial activity against Staphylococcus aureus; assay type: functional
[10] = Cytotoxicity against HEK293 cells assessed as reduction in cell viability after 72 hrs by MTT assay; assay type: cell-based; details: human

MIC [9] [µg/mL] | SMILES | viability at 5 µM [1] [%] | viability at 1.5 µM [2] [%] | viability at 1.5 µM [3] [%] | viability at 5 µM [4] [%] | viability at 5 µM [5] [%] | viability at 5 µM [6] [%] | viability at 1.5 µM [7] [%] | viability at 1.5 µM [8] [%] | CC50 at 72 h [10] [µg/mL]
– | CC(=O)O[C@H]1C[C@@]2(C)[C@@H](C[C@@H](O)[C@H]3[C@@]4(C)CC[C@@H](OC(=O)CCC(=O)O)[C@@H](C)[C@@H]4CC[C@@]32C)/C1=C(\CCC=C(C)C)C(=O)OCc1ccccc1 | 66 | 86 | 83 | 76 | 84 | 69 | 74 | 72 | –
– | CC(=O)O[C@H]1C[C@@]2(C)[C@@H](C[C@@H](O)[C@H]3[C@@]4(C)CC[C@@H](OC(=O)C(N)CC(C)C)[C@@H](C)[C@@H]4CC[C@@]32C)/C1=C(\CCC=C(C)C)C(=O)OCc1ccccc1 (stereo not given in full) | 83 | 106 | 99 | 92 | 111 | 22 | 95 | 96 | –
– | CC(=O)O[C@H]1C[C@@]2(C)[C@@H](C[C@@H](O)[C@H]3[C@@]4(C)CC[C@@H](OC(=O)CCC(=O)n5cccn5)[C@@H](C)[C@@H]4CC[C@@]32C)/C1=C(\CCC=C(C)C)C(=O)OCc1ccccc1 | 80 | 87 | 75 | 83 | 83 | 71 | 88 | 77 | –
– | CC(=O)O[C@H]1C[C@@]2(C)[C@@H](C[C@@H](O)[C@H]3[C@@]4(C)CC[C@@H](OC(=O)C(C)N)[C@@H](C)[C@@H]4CC[C@@]32C)/C1=C(\CCC=C(C)C)C(=O)OCc1ccccc1 (stereo not given in full) | 15 | 95 | 102 | 91 | 33 | 23 | 96 | 95 | –
– | CC(=O)O[C@H]1C[C@@]2(C)[C@@H](C[C@@H](O)[C@H]3[C@@]4(C)CC[C@@H](OC(=O)c5ccccc5C(=O)N5CCOCC5)[C@@H](C)[C@@H]4CC[C@@]32C)/C1=C(\CCC=C(C)C)C(=O)OCc1ccccc1 | 66 | 86 | 76 | 92 | 77 | 60 | 104 | 81 | –
– | CC(=O)O[C@H]1C[C@@]2(C)[C@@H](C[C@@H](O)[C@H]3[C@@]4(C)CC[C@@H](OC(=O)CCC(=O)N5CCN(C)CC5)[C@@H](C)[C@@H]4CC[C@@]32C)/C1=C(\CCC=C(C)C)C(=O)OCc1ccccc1 | 71 | 87 | 70 | 75 | 88 | 47 | 81 | 82 | –
> 32 | CC(=O)O[C@H]1C[C@@]2(C)[C@@H](C[C@@H](O)[C@H]3[C@@]4(C)CC[C@@H](OC(=O)CN)[C@@H](C)[C@@H]4CC[C@@]32C)/C1=C(\CCC=C(C)C)C(=O)OCc1ccccc1 | 28 | 94 | 100 | 93 | 41 | 96 | 95 | 97 | 10.8 (≈ 16.3 µM)
– | CC(=O)O[C@H]1C[C@@]2(C)[C@@H](C[C@@H](O)[C@H]3[C@@]4(C)CC[C@@H](OC(=O)[C@@H](N)CCCCN)[C@@H](C)[C@@H]4CC[C@@]32C)/C1=C(\CCC=C(C)C)C(=O)OCc1ccccc1 | 18 | 105 | 101 | 8 | 9 | 8 | 91 | 99 | –
– | CC(=O)O[C@H]1C[C@@]2(C)[C@@H](C[C@@H](O)[C@H]3[C@@]4(C)CC[C@@H](OC(=O)CCC(=O)N5CCOCC5)[C@@H](C)[C@@H]4CC[C@@]32C)/C1=C(\CCC=C(C)C)C(=O)OCc1ccccc1 | 66 | 91 | 76 | 78 | 93 | 64 | 82 | 78 | –
– | CC(=O)O[C@H]1C[C@@]2(C)[C@@H](C[C@@H](O)[C@H]3[C@@]4(C)CC[C@@H](OC(=O)c5nccnc5C(=O)O)[C@@H](C)[C@@H]4CC[C@@]32C)/C1=C(\CCC=C(C)C)C(=O)OCc1ccccc1 | 108 | 88 | 76 | 87 | 90 | 69 | 95 | 86 | –
32 (≈ 42.4 µM) | CC(=O)O[C@H]1C[C@@]2(C)[C@@H](C[C@@H](O)[C@H]3[C@@]4(C)CC[C@@H](OC(=O)c5ccccc5C(=O)O)[C@@H](C)[C@@H]4CC[C@@]32C)/C1=C(\CCC=C(C)C)C(=O)OCc1ccccc1 | 81 | 81 | 89 | 76 | 85 | 68 | 78 | 78 | 20.6 (≈ 27.3 µM)
– | CC(=O)O[C@H]1C[C@@]2(C)[C@@H](C[C@@H](O)[C@H]3[C@@]4(C)CC[C@@H](OC(=O)c5ccccc5C(=O)n5cccn5)[C@@H](C)[C@@H]4CC[C@@]32C)/C1=C(\CCC=C(C)C)C(=O)OCc1ccccc1 | 79 | 90 | 90 | 96 | 87 | 82 | 101 | 85 | –
– | CC(=O)O[C@H]1C[C@@]2(C)[C@@H](C[C@@H](O)[C@H]3[C@@]4(C)CC[C@@H](OC(=O)CCCCCCCN)[C@@H](C)[C@@H]4CC[C@@]32C)/C1=C(\CCC=C(C)C)C(=O)OCc1ccccc1 | 11 | 116 | 99 | 4 | 10 | 19 | 16 | 83 | –
– | CC(=O)O[C@H]1C[C@@]2(C)[C@@H](C[C@@H](O)[C@H]3[C@@]4(C)CC[C@@H](OC(=O)c5ccccc5C(=O)n5ccnc5)[C@@H](C)[C@@H]4CC[C@@]32C)/C1=C(\CCC=C(C)C)C(=O)OCc1ccccc1 | 69 | 85 | 84 | 92 | 77 | 63 | 103 | 81 | –
– | CC(=O)O[C@H]1C[C@@]2(C)[C@@H](C[C@@H](O)[C@H]3[C@@]4(C)CC[C@@H](OC(=O)CCCN)[C@@H](C)[C@@H]4CC[C@@]32C)/C1=C(\CCC=C(C)C)C(=O)OCc1ccccc1 | 13 | 10 | 101 | 6 | 9 | 23 | 90 | 98 | –
– | CC(=O)O[C@H]1C[C@@]2(C)[C@@H](C[C@@H](O)[C@H]3[C@@]4(C)CC[C@@H](OC(=O)c5ccccc5C(=O)N5CCN(C)CC5)[C@@H](C)[C@@H]4CC[C@@]32C)/C1=C(\CCC=C(C)C)C(=O)OCc1ccccc1 | 75 | 86 | 83 | 99 | 77 | 73 | 104 | 89 | –
– | CC(=O)O[C@H]1C[C@@]2(C)[C@@H](C[C@@H](O)[C@H]3[C@@]4(C)CC[C@@H](OC(=O)CCCCCCCCCCN)[C@@H](C)[C@@H]4CC[C@@]32C)/C1=C(\CCC=C(C)C)C(=O)OCc1ccccc1 | 9 | 49 | 100 | 5 | 10 | 19 | 96 | 93 | –
